Data taken from ChEMBL document CHEMBL2177067 (J Med Chem, 2012).
Converted amounts (≈) assume the structure as drawn. The source made the active and inactive calls. No cut-off for these calls is given here.

Columns and labels:
Staphylococcus aureus [1] = test: Antibacterial activity against methicillin-resistant Staphylococcus aureus 1234549404; type: functional
Enterococcus faecalis [2] = test: Antibacterial activity against vancomycin-resistant Enterococcus faecalis 51299; type: functional
Enterococcus faecalis [3] = test: Antibacterial activity against vancomycin-resistant Enterococcus faecalis 700802; type: functional
Staphylococcus aureus [4] = test: Antibacterial activity against Staphylococcus aureus ATCC 25923 by broth microdilution method; type: functional
[5] = Inhibition of Staphylococcus aureus ATCC 25923 replicative DnaB helicase using 0.1875 to 3 mM ATP as substrate assessed as DNA duplex strand-unwinding by FRET assay
Outline: (§1)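 S. aureus helicase FRET unwinding assay run with varied DNA duplex or ATP concentrations, in triplicate. RFU/min slopes were normalized to the uninhibited control, and IC50 came from four-parameter nonlinear fits.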

Staphylococcus aureus [6] = test: Antibacterial activity against methicillin-resistant Staphylococcus aureus 1234547263; type: functional
Enterococcus faecalis [7] = test: Antibacterial activity against vancomycin-resistant Enterococcus faecalis ATCC 51575; type: functional
Enterococcus faecium [8] = test: Antibacterial activity against vancomycin-resistant Enterococcus faecium B42762; type: functional
Staphylococcus aureus [9] = test: Antibacterial activity against Staphylococcus aureus ATCC 25923 assessed as re-growth at MIC after 24 hrs; type: functional, organism-based
Outline: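 At set times up to 24 h, aliquots were diluted and spread on inhibitor-free LB agar to count viable CFU.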

Staphylococcus aureus [10] = test: Antibacterial activity against methicillin-resistant Staphylococcus aureus 1234544081; type: functional
Enterococcus faecium [11] = test: Antibacterial activity against vancomycin-resistant Enterococcus faecium 1644; type: functional
Bacillus licheniformis = test: Antibacterial activity against Bacillus licheniformis ATCC 14580; type: functional
HeLa = test: Cytotoxicity against human HeLa cells by MTS assay; type: cell-based
Staphylococcus aureus [12] = test: Antibacterial activity against Staphylococcus aureus ATCC 25923; type: functional
Bacillus thuringiensis = test: Antibacterial activity against Bacillus thuringiensis ATCC 10792; type: functional
Staphylococcus aureus [13] = test: Antibacterial activity against methicillin-resistant Staphylococcus aureus 1094; type: functional
Staphylococcus aureus [14] = test: Inhibition of Staphylococcus aureus ATCC 25923 single-strand DNA stimulated ATPase activity of replicative DnaB helicase at 50 uM by FRET assay
Enterococcus faecium [15] = test: Antibacterial activity against Enterococcus faecium ATCC 19434; type: functional
Replicative DNA helicase = target: T1, Replicative DNA helicase (Bacillus anthracis, UniProt A0A6L8Q2B7); test: Inhibition of Bacillus anthracis Sterne 34F2 replicative DNA helicase-mediated ATP-dependent dissociation of Hel-5'FAM:Hel-3'BHQ by FRET assay; set-up: species or system Bacillus anthracis str. Sterne
T1 sequence (A0A6L8Q2B7 whole entry): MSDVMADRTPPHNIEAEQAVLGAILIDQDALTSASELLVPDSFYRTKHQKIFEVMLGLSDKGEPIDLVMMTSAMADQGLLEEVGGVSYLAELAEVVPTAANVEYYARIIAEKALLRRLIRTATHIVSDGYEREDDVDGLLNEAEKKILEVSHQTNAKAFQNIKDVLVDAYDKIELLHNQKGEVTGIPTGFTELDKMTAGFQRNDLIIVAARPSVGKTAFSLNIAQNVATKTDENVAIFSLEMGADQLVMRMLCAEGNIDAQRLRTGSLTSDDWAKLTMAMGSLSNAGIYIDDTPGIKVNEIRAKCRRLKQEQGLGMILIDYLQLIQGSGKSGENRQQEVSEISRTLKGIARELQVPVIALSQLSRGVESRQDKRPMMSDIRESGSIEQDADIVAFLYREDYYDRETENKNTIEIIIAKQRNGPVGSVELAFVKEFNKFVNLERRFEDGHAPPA
Outline: (§2)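 Unwinding was read by FRET as helicase-driven, ATP-dependent dissociation of annealed Hel-5′FAM and Hel-3′BHQ oligonucleotides, one fluorescent and the other quencher-labelled. The replicative helicases were prepared as described earlier.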

[16] = Inhibition of Staphylococcus aureus ATCC 25923 replicative DnaB helicase-mediated ATP-dependent dissociation of Hel-5'FAM:Hel-3'BHQ by FRET assay; outline: as §2
Staphylococcus aureus [17] = test: Antibacterial activity against methicillin-resistant Staphylococcus aureus 1234543349; type: functional
Bacillus anthracis [18] = test: Antibacterial activity against Bacillus anthracis Sterne; type: functional
Enterococcus faecalis [19] = test: Antibacterial activity against vancomycin-resistant Enterococcus faecalis F118; type: functional
Bacillus anthracis [20] = test: Antibacterial activity against Bacillus anthracis by broth microdilution method; type: functional
Staphylococcus aureus [21] = test: Antibacterial activity against methicillin-resistant Staphylococcus aureus 1234558336; type: functional
Enterococcus faecalis [22] = test: Antibacterial activity against Enterococcus faecalis ATCC 29212; type: functional
[23] = Inhibition of Staphylococcus aureus ATCC 25923 replicative DnaB helicase using 3.3 to 90 nM Hel-5'FAM:Hel-3'BHQ as substrate assessed as DNA duplex strand-unwinding by FRET assay; outline: as §1
Staphylococcus aureus [24] = test: Antibacterial activity against methicillin-resistant Staphylococcus aureus 1234522733; type: functional
[25] = Selectivity index, ratio of CC50 for human HeLa cells to MIC for Bacillus anthracis; type: functional
Outline: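 Selectivity index is HeLa CC50 (MTS assay) divided by the bacterial MIC.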

Staphylococcus aureus [26] = test: Ratio of MIC for Staphylococcus aureus ATCC 25923 in presence of reserpine to MIC for Staphylococcus aureus ATCC 25923 in absence of reserpine; type: functional
[27] = Selectivity index, ratio of CC50 for human HeLa cells to MIC for Staphylococcus aureus ATCC 25923 in presence of reserpine; type: functional
Staphylococcus aureus [28] = test: Antibacterial activity against Staphylococcus aureus ATCC 25923 by broth microdilution method in presence of reserpine; type: functional

**Q.** Which results are given for Cc1c(CCC(=O)O)c(=O)oc2c(C)c(OCc3ccc(-c4ccccc4)cc3)ccc12?
**A.** MIC (Staphylococcus aureus [1]): 1.56 µg/mL (≈ 3.64 µM); MIC (Enterococcus faecalis [2]): 18.8 µg/mL (≈ 43.9 µM); MIC (Enterococcus faecalis [3]): > 25 µg/mL; MIC (Staphylococcus aureus [4]): 2.5 µM (≈ 1.07 µg/mL); IC50 [5]: 1.5 µM; MIC (Staphylococcus aureus [6]): 2.1 µg/mL (≈ 4.9 µM); MIC (Enterococcus faecalis [7]): > 25 µg/mL; MIC (Enterococcus faecium [8]): 14.6 µg/mL (≈ 34.1 µM); Activity (Staphylococcus aureus [9]): Active; MIC (Staphylococcus aureus [10]): 1.56 µg/mL (≈ 3.64 µM); MIC (Enterococcus faecium [11]): 2.1 µg/mL (≈ 4.9 µM); MIC (Bacillus licheniformis): 0.39 µg/mL (≈ 0.91 µM); CC50 (HeLa): 82 µM; MIC (Staphylococcus aureus [12]): 1.56 µg/mL (≈ 3.64 µM); MIC (Bacillus thuringiensis): 0.65 µg/mL (≈ 1.52 µM); MIC (Staphylococcus aureus [13]): 12.5 µg/mL (≈ 29.2 µM); inhibition (Staphylococcus aureus [14]): 6%; MIC (Enterococcus faecium [15]): 2.6 µg/mL (≈ 6.07 µM); IC50 (Replicative DNA helicase): 3 µM; IC50 [16]: 2 µM; MIC (Staphylococcus aureus [17]): 4.2 µg/mL (≈ 9.8 µM); MIC (Bacillus anthracis [18]): 0.52 µg/mL (≈ 1.21 µM); MIC (Enterococcus faecalis [19]): 16.7 µg/mL (≈ 39 µM); MIC (Bacillus anthracis [20]): 1.25 µM (≈ 0.536 µg/mL); MIC (Staphylococcus aureus [21]): 3.1 µg/mL (≈ 7.23 µM); MIC (Enterococcus faecalis [22]): 5.2 µg/mL (≈ 12.1 µM); IC50 [23]: 1.8 µM; MIC (Staphylococcus aureus [24]): 2.6 µg/mL (≈ 6.07 µM)

**Q.** Which “Selectivity Index” value [25] does the source give for Cc1c(CCC(=O)O)c(=O)oc2c(C)c(OCc3ccc(-c4ccc(C(F)(F)F)cc4)cc3)ccc12 here?
**A.** The value was greater than 25.4.

**Q.** And the MIC (Staphylococcus aureus [4])?
**A.** The MIC was 50 µM (≈ 24.8 µg/mL).

**Q.** And the Ratio (Staphylococcus aureus [26])?
**A.** Its Ratio is 8.

**Q.** What about the CC50 (HeLa) of the same molecule?
**A.** Its CC50 is 20.3 µM.

**Q.** And the IC50 (Replicative DNA helicase)?
**A.** The IC50 was 6.1 µM.

**Q.** What about the IC50 [16] of the same molecule?
**A.** Its IC50 is 3.3 µM.

**Q.** And the “Selectivity Index” value [27]?
**A.** The value was 3.2.

**Q.** What about the MIC (Bacillus anthracis [20]) of the same molecule?
**A.** Its MIC is less than 0.8 µM.

**Q.** What about the MIC (Staphylococcus aureus [28]) of the same molecule?
**A.** The MIC was 6.3 µM.
